# Screens: PubChem BioAssay, several laboratories
# ZTA counter: blocks Epstein-Barr virus ZTA, an EBNA-1 counter-screen. actives 0.15% (n = 320,000). ZTA-DNA binding, fluorescence polarization. P03206. inhibition, % at 11 µM; in the data active = inhibition above about 33%
# Target sequence (P03206 whole entry, looked up): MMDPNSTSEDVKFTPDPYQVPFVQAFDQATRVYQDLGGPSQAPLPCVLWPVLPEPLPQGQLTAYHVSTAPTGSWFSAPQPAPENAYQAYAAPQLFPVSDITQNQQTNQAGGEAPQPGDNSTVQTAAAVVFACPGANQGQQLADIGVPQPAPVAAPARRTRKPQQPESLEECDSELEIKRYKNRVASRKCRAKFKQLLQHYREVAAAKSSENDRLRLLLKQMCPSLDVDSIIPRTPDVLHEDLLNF
# CSN inh: inhibitors of human CSN-mediated cullin deneddylation. Purified CSN, SCF-Nedd8-OG deneddylation, fluorescence polarization. Q92905. inhibition, % at 12.5 µM. actives 0.38% (n = 360,000);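 active = pattern-corrected inhibition above about 35%, with an unprinted fluorescence ratio check between 0.5 and 1.5, limit read from the data, passing the limit was not always enough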;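 note: 0% = enzyme with substrate and 100% = substrate without enzyme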
#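 Assay system: purified human Csn5 enzyme expressed in HEK293T cells; measure: % inhibition; also added: SCFSkp2-Nedd8OG substrate at 10 nM final; technique: fluorescence polarization; times: reaction 90 min, room temperature; medium: Tris buffer pH 7.5, NaCl, DTT, Tween-20, trehalose, ovalbumin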
# A1 inh: inhibitors of the anti-apoptotic protein A1, read as caspase activation. caspase activation, % (concentration not given with the values). MEF A1-2A-BIM cells, Caspase-Glo 3/7 luminescence, 3 h; percent of clofoctol response, vehicle zero. actives 0.066% (n = 330,000);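 active = over half of replicate activation scores above 10%, or exactly half above 10 with the replicate mean above 10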
# EBNA-1 inhibitor: blocks EBNA-1 binding to DNA | EBNA-1 DNA binding, fluorescence polarization | inhibition, % at 14.8 µM | AID 1950 | actives 0.34% (n = 300,000); in the data active = inhibition above about 28%
# HNF4A DNA FP: change in binding of human HNF4 alpha to DNA; activity change, % at 10 µM; actives 0.3% (n = 360,000); AID 1224865; P41235; HNF4a-FITC DNA binding, fluorescence polarization, 1 h; in the data active = activity change above about 30%, passing the limit was not always enough
# Target sequence (P41235 whole entry, looked up): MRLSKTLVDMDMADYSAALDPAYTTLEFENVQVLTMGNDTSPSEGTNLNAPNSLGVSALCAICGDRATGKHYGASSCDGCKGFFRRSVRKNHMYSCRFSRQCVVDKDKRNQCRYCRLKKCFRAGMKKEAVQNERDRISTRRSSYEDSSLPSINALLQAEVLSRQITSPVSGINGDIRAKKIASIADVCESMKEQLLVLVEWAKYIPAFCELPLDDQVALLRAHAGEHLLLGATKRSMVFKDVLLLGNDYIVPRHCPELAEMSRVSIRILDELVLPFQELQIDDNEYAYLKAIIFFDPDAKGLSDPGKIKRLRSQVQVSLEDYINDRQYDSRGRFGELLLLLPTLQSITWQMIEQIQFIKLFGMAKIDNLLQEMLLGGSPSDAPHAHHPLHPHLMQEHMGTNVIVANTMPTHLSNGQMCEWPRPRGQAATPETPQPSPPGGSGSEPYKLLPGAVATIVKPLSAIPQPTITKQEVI
# LANA-H2B inh: blocks KSHV LANA binding to histone H2A/H2B. cell-free LANA-H2A/H2B peptide, fluorescence polarization. inhibition, % (no concentration beside the values). actives 0.6% (n = 320,000). AID 2629; in the data active = inhibition mostly above about 10%, no sharp cut-off; inactive = mostly below about 6.7%
# CSN5 deneddyl: Csn5 (human) deneddylation inhibition, single-concentration validation | shares compounds with CSN inh | Csn5 deneddylation of SCF-Nedd8OG, fluorescence polarization, 90 min | inhibition, % at 16.6 µM | actives 62% (n = 540) | AID 720654; in the data active = inhibition above about 50%;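 note: 0% = DMSO with enzyme and 100% = no enzyme wells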
# MMP-2 counter: counter-screen for CSN deneddylation inhibitors: human MMP-2 inhibition; AID 720655; actives 33% (n = 540); shares compounds with CSN inh; inhibition, % at 16.6 µM; recombinant MMP-2, FRET substrate fluorescence, 60 min;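 active = corrected plate-normalized z-score of 5 or more, or -5 or less, or inhibition of 15% or more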;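 note: plate controls were DMSO wells with enzyme for no effect and buffer wells lacking MMP-2 for full effect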
# Thrombin counter: counter-screen for CSN deneddylation inhibitors: bovine thrombin inhibition | shares compounds with CSN inh | bovine thrombin cleavage of Ub4-pepOG, fluorescence polarization | inhibition, % at 16.6 µM | actives 49% (n = 540) | AID 720656;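 active = inhibition at or above a set limit, with a fluorescence interference ratio between 0.5 and a set maximum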
# Numbers without * were called inactive; nt = not tested or not shown. In the library only some 1.5% were active in any assay of this set; here they are far more common.
SMILES,ZTA counter,CSN inh,A1 inh,EBNA-1 inhibitor,HNF4A DNA FP,LANA-H2B inh,CSN5 deneddyl,MMP-2 counter,Thrombin counter
CCCCc1ccc(/C=C2\C(=O)c3ccccc3C(O)=C2C(=O)OCC)cc1,11.6,nt,-1.0,-7.1,nt,-4.5,nt,nt,nt
CC(C)Cn1c(N)c(C(=O)NCC2CCCO2)c2nc3ccccc3nc21 (stereo not drawn),4.1,43.4*,0.5,5.4,4.1,3.7,103.1*,-4.6,-4.7
O=C1N/C(=C/c2cccs2)C(=O)N1Cc1ccccc1F,-1.1,0.2,1.3,6.6,0.4,-3.0,nt,nt,nt
C/C(=N\NC(=O)c1nnn(-c2nonc2N)c1CN(C)c1ccccc1)c1cccnc1,8.1,-7.0,-0.8,6.5,2.9,3.8,nt,nt,nt
N=C(N)c1ccc(/C=C/c2ccc(C(=N)N)cc2O)cc1,-12.9,45.7*,1.3,3.0,18.2,0.9,-17.4,-2.4,31.9*
COc1cc(/C=C2\SC(=S)N(NC(=O)c3cccc(O)c3)C2=O)ccc1O,nt,49.5*,-0.6,nt,47.3*,0.0,96.5*,-2.8,40.1*
C=CCN1C(=O)/C(=C\C=C2\N(C)c3ccccc3C2(C)C)SC1=S,8.3,72.4*,-0.1,5.4,108.5,-1.7,116.6*,-34.8*,-53.7
COc1cc(/C=C2/SC(=S)N(Cc3ccccc3)C2=O)ccc1O,9.5,56.9*,0.2,-5.9,68.5*,-1.4,58.2*,-7.1,52.2
COCCCNC(=O)c1c(N)n(-c2ccccc2)c2nc3ccccc3nc12,-4.6,-1.5,-0.2,-3.4,-4.4,1.0,nt,nt,nt
N#C/C(=C\c1ccc(O)cc1)c1nc2ccccc2o1,-1.2,47.6*,-5.5,-10.2,57.1*,-10.5,114.0*,-13.1,38.9*
O=C(O)c1ccc(-n2cccc2/C=N\NC(=O)c2cc3cc(Br)ccc3o2)cc1,18.2,42.8*,1.9,8.9,-48.2,0.5,4.1,20.7*,22.0*
CC(C)N1CCCC(C)(C(=O)Nc2cccc(Oc3ccccc3)c2)C1 (stereo not drawn),nt,1.6,nt,nt,1.2,nt,nt,nt,nt
Cc1cc(C)c(C)c(OCC(O)CN2CCN(c3ccccn3)CC2)c1 (stereo not drawn),16.6,-1.4,1.1,-0.6,2.2,-5.7,nt,nt,nt
C=CCOC(=O)c1cc(-c2ccc(/C=C3\C(=O)NC(=O)C(C#N)=C3C)o2)ccc1Cl,nt,42.9*,nt,nt,-16.8,nt,17.9*,24.3*,6.7
CCc1noc(C)c1C(=O)N1CCC(CCC(=O)Nc2cccc(C)c2)CC1,-12.3,2.0,-0.2,-0.1,-2.3,-5.0,nt,nt,nt
O=S(=O)(N/N=C/c1cccnc1)c1ccc(Cl)c(Cl)c1,-17.0,2.0,-0.1,-5.4,0.8,2.6,nt,nt,nt
O=C(O)c1ccc(NC(=S)NC(=O)c2ccc(-c3ccc(Br)cc3)o2)cc1,11.7,53.1*,1.0,6.7,-63.7,1.0,66.7*,15.8*,15.9*
COc1cc(/C=C2\SC(=S)N(NC(=O)c3ccncc3)C2=O)ccc1O,0.1,38.6*,-0.1,-2.4,49.9*,-7.0,68.4*,11.8,38.0*
Cc1ccc(-c2cc(C(=O)N/N=C/c3ccc([N+](=O)[O-])o3)c3ccccc3n2)o1,nt,39.5*,-11.7,nt,-13.0,-1.5,106.6*,11.4,-5.8
Cc1cc(C)cc(N(C(C)C(=O)NCCC2=CCCCC2)S(C)(=O)=O)c1 (stereo not drawn),-1.1,-0.6,nt,-5.7,3.3,nt,nt,nt,nt
COc1cc(/C=C2\SC(=S)N(NC(=O)c3ccc(O)c(OC)c3)C2=O)ccc1O,16.0,64.0*,0.1,10.3,58.6*,-7.7,89.6*,-5.2,80.4*
COc1cc2sc3cc(NCC[C@@H]4CCCN4C)ccc3c(=O)c2cc1OC,nt,36.4*,0.3,nt,20.9,-1.8,109.3*,8.0,-14.6
CN(/N=C/c1ccc(-c2ccc([N+](=O)[O-])cc2)o1)c1ccccc1,-10.9,50.1*,-1.3,-6.2,47.8*,-0.1,92.3*,1.6,24.7*
O=C(O)CC(C(=O)O)N1C(=O)/C(=C/C=C/c2ccco2)SC1=S (stereo not drawn),91.9*,48.2*,-0.3,36.5*,-41.0,11.8,37.7,34.4*,49.4*
O=C1NN(c2ccccc2)C(=O)/C1=C/c1ccc(-c2ccc(C(=O)O)cc2)o1,4.4,35.4*,0.1,0.1,-21.6,1.9,59.5*,12.2,4.8
SMILES,ZTA counter,CSN inh,A1 inh,EBNA-1 inhibitor,HNF4A DNA FP,LANA-H2B inh,CSN5 deneddyl,MMP-2 counter,Thrombin counter
CCOc1cc(/C=C2\SC(=S)N(NC(=O)c3cccnc3)C2=O)ccc1O,-1.4,36.0*,1.1,3.3,48.6*,-2.8,58.4*,2.1,35.6*
OC(COc1cccc2ccccc12)CN1CCN(c2ccccc2)CC1 (stereo not drawn),-1.9,-2.2,0.3,-14.5,-1.8,-3.5,nt,nt,nt
CCCCCCNC1=NCCS1,-6.4,4.6,-0.4,-14.7,3.7,2.5,nt,nt,nt
NS(=O)(=O)c1ccc(CCNC(=O)c2ccc(-c3ccccc3)cc2)cc1,-6.5,5.3,1.4,-9.9,2.3,2.7,nt,nt,nt
COc1ccc(CN2C(=O)C(CC(=O)NC3CCCCC3)CC(C(=O)N(C)C)=C2C)cc1 (stereo not drawn),nt,3.1,nt,nt,-4.5,nt,nt,nt,nt
NC(=O)CSc1nc2scc(-c3ccco3)c2c(=O)n1-c1ccccc1,-18.5,21.3,-0.6,3.5,-13.6,2.3,nt,nt,nt
Cc1c(N2C(=O)/C(=C\c3ccc(N(C)C)cc3)N(C)C2=S)c(=O)n(-c2ccccc2)n1C,-7.7,75.4*,-0.6,-4.5,43.9*,-4.9,85.4*,-7.0,67.9*
Cc1cc(N)c2cc(NC(=O)/C=C/c3ccccc3Cl)ccc2n1,-0.9,107.8*,-0.7,0.8,37.1*,1.9,-38.7,54.2*,-5.4
O=C(CSc1nnc(-c2ccco2)c(-c2ccco2)n1)c1ccccc1,-1.3,37.2*,0.1,-2.0,-18.9,7.3,97.7*,10.0,-13.1
CCC(=O)OC1(C)C(=O)C=C2C=C(c3ccsc3)OC=C2C1=O (stereo not drawn),12.1,25.6,-1.3,-0.5,7.8,2.3,nt,nt,nt
O=C(COc1ccc(Br)cc1)N(Cc1ccco1)C1CCS(=O)(=O)C1 (stereo not drawn),14.1,1.4,-0.3,-2.1,0.4,-1.7,nt,nt,nt
Cc1c(C(=O)Nc2ccc3nc(N4CCOCC4)sc3c2)oc2ccccc12,-2.4,-3.8,0.9,nt,-4.2,-1.1,nt,nt,nt
O=C(CCl)Nc1nc(-c2ccco2)c(-c2ccco2)s1,16.1,42.7*,-0.2,-6.7,1.9,8.7,79.2*,5.3,-1.0
